Key:
[1] = biological target: Benzodiazepine receptors; peripheral & central (Rattus norvegicus) (UniProt O09028+P15431+P18506+P18508+P19969+P20236+P23574+P23576+P28471+P28473+P30191+P62813+P63079+P63138+Q91ZM7+Q9ES14+P16257); test: Ratio of inhibition for peripheral benzodiazepine receptor of rat ovary and central benzodiazepine GABA-A receptor; format: tissue-based; parameters: scale not given here; settings: Female gonad
Translocator protein [2] = biological target: T1, Translocator protein (Rattus norvegicus, UniProt P16257); test: Displacement of [3H]-PK11195 from peripheral benzodiazepine receptor of rat ovary; format: tissue-based, Female gonad
T1 sequence (P16257 whole entry, looked up): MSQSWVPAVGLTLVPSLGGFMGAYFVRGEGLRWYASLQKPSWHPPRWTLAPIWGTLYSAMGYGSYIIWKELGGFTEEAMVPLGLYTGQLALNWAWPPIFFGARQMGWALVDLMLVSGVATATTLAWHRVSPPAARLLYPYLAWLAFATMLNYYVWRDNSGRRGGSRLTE
In short: (§1)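 Rat tissue (cerebral cortex, ovary) homogenised in 50 vol PBS pH 7.4 at 4 °C, spun at 40 000g for 30 min, washed, resuspended in 10 vol PBS. […] Filtration on polyethyleneimine-soaked GF/B filters, scintillation counting. […] Means of three experiments in duplicate; Ki reported.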

Translocator protein [3] = biological target: T1, Translocator protein; test: Displacement of [3H]PK11195 from peripheral benzodiazepine receptor of rat cerebral cortex; format: tissue-based; in short: as §1
[4] = biological target: GABA-A receptor; anion channel; test: Inhibitory concentration of central benzodiazepine GABA-A receptor of rat cerebral cortex; format: tissue-based
In short: (§2)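 Rat cerebral cortex homogenised in 50 vol ice-cold 50 mM Tris-HCl pH 7.4, spun twice at 20 000g for 10 min. Membranes (0.4–0.5 mg protein) incubated with [3H]flunitrazepam for 60 min at 0 °C. Rapid filtration on GF/B filters, scintillation counting. Nonspecific binding with 5 μM diazepam. Means of three experiments in duplicate; Ki reported.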

Translocator protein [5] = biological target: T1, Translocator protein; test: Inhibitory concentration against peripheral benzodiazepine receptor of rat cerebral cortex; format: tissue-based; in short: as §1
Translocator protein [6] = biological target: T1, Translocator protein; test: Inhibitory concentration against peripheral benzodiazepine receptor of rat ovary; format: tissue-based, Female gonad; in short: as §1
[7] = biological target: GABA-A receptor; anion channel; test: Displacement of [3H]flunitrazepam from central benzodiazepine GABA-A receptor of rat cerebral cortex; format: tissue-based; in short: as §2
Rattus norvegicus [8] = test: Effect of the 25 mg/kg compound on progesterone concentration in rat plasma after 30 min of intraperitoneal administration; format: functional, organism-based; parameters: dose 25 mg/kg
In short: (§3)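 Male Sprague–Dawley rats, about 60 days old, given 25 mg/kg ip in saline with three drops Tween 80 per 5 mL, 0.3 mL/100 g; sampled 30 min later. Brain taken after focused microwave irradiation of the head, plasma after guillotine. Cortex and plasma extracted with ethyl acetate; steroids measured by radioimmunoassay. Results in ng/g tissue, at least eight rats per group, compared with vehicle-treated rats.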

Rattus norvegicus [9] = test: Effect of the 25 mg/kg compound on progesterone concentration in rat cerebral cortex after 30 min of intraperitoneal administration; format: functional, organism-based; parameters: dose 25 mg/kg; in short: as §3
Rattus norvegicus [10] = test: Effect of the 25 mg/kg compound on 3-alpha,5alpha-THDOC concentration in rat plasma after 30 min of intraperitoneal administration; format: functional, organism-based; parameters: dose 25 mg/kg; in short: as §3
Rattus norvegicus [11] = test: Effect of the 25 mg/kg compound on 3-alpha,5alpha-THDOC concentration in rat cerebral cortex after 30 min of intraperitoneal administration; format: functional, organism-based; parameters: dose 25 mg/kg; in short: as §3
Rattus norvegicus [12] = test: Effect of the 25 mg/kg compound on 3-alpha,5alpha-THPROG concentration in rat plasma after 30 min of intraperitoneal administration; format: functional, organism-based; parameters: dose 25 mg/kg; in short: as §3
Rattus norvegicus [13] = test: Effect of the 25 mg/kg compound on 3-alpha,5alpha-THPROG concentration in rat cerebral cortex after 30 min of intraperitoneal administration; format: functional, organism-based; parameters: dose 25 mg/kg; in short: as §3

Structure (SMILES)	Selectivity index [1]	Ki (Translocator protein [2]) [µM]	Ki (Translocator protein [3]) [µM]	pIC50 [4]	IC50 (Translocator protein [5]) [µM]	IC50 (Translocator protein [6]) [µM]	Ki [7] [µM]	Concentration (Rattus norvegicus [8]) [ng/mL]	Concentration (Rattus norvegicus [9]) [ng/g]	Concentration (Rattus norvegicus [10]) [ng/mL]	Concentration (Rattus norvegicus [11]) [ng/g]	Concentration (Rattus norvegicus [12]) [ng/mL]	Concentration (Rattus norvegicus [13]) [ng/g]
O=C(Cc1c(-c2ccc(Cl)cc2)nc2c(Cl)cc(Cl)cn12)NC1CCCCC1	0.977	0.749	0.14	5	0.229	1.05	7.59	–	–	–	–	–	–
CCOC(=O)C1CCCN(C(=O)Cc2c(-c3ccc(Cl)cc3)nc3c(Cl)cc(Cl)cn23)C1 (stereo unspecified)	0.597	1.74	0.0798	5	0.143	2.53	6.88	–	–	–	–	–	–
CN(CCc1ccccn1)C(=O)Cc1c(-c2ccc(Cl)cc2)nc2c(Cl)cc(Cl)cn12	0.294	3.69	0.53	5	0.899	5.08	7.75	–	–	–	–	–	–
CC(C)(C)N(Cc1ccccc1)C(=O)Cc1c(-c2ccc(Cl)cc2)nc2c(Cl)cc(Cl)cn12	-0.26	12.9	2.1	5	3.44	18.2	7.59	–	–	–	–	–	–
O=C(Cc1c(-c2ccc(Cl)cc2)nc2c(Cl)cc(Cl)cn12)N1CCN(Cc2ccccc2)CC1	-1.86	516	12.7	5	20.8	726	6.88	–	–	–	–	–	–
CCCCN(CCCC)C(=O)Cc1c(-c2ccc(Cl)cc2)nc2c(Cl)cccn12	7.65	0.0172	0.00464	5	0.00787	0.0226	6.88	26	10.3	14.9	2.9	23.4	8.8
CCOC(=O)C1CCCN(C(=O)Cc2c(-c3ccc(Cl)cc3)nc3ccc(Cl)cn23)C1 (stereo unspecified)	-0.205	0.207	0.0196	6.725	0.0352	0.302	0.13	–	–	–	–	–	–
CCCCN(C)C(=O)Cc1c(-c2ccccc2)nc2c(Cl)cc(Cl)cn12	3.64	0.00172	0.00216	5	0.0035	0.0023	–	13.6	10.6	10.4	4.1	16.5	9.2
CN(Cc1ccccc1)C(=O)Cc1c(-c2ccc(Cl)cc2)nc2c(Cl)cc(Cl)cn12	–	–	0.00138	5	–	–	6.88	–	–	–	–	–	–
CCCCN(CCCC)C(=O)Cc1c(-c2ccc(Cl)cc2)nc2c(Cl)cc(Cl)cn12	2.73	0.0132	0.00268	5	0.0052	0.0186	7.75	19	11.5	16.2	3.5	27.5	9.1
CN(CCc1ccccn1)C(=O)Cc1c(-c2ccccc2)nc2c(Cl)cc(Cl)cn12	0.296	3.67	1.28	5	2.17	5.06	7.75	–	–	–	–	–	–
O=C(Cc1c(-c2ccc(Cl)cc2)nc2c(Cl)cc(Cl)cn12)N1CCc2ccccc2C1	2.45	0.0253	0.00297	5	0.00486	0.0356	6.88	–	–	–	–	–	–
O=C(Cc1c(-c2ccccc2)nc2c(Cl)cc(Cl)cn12)N1CCCC1	0.029	6.65	0.757	5	1.24	–	6.88	–	–	–	–	–	–
CCCCCCN(CCCCCC)C(=O)Cc1c(-c2ccc(Cl)cc2)nc2ccc(Cl)cn12	1.83	0.0353	0.00301	5.481	0.00511	0.0488	2.56	–	–	–	–	–	–
O=C(Cc1c(-c2ccccc2)nc2c(Cl)cc(Cl)cn12)N1CCCCC1	0.837	1.03	0.0959	5	0.157	1.46	7.59	–	–	–	–	–	–
CCCCN(C(=O)Cc1c(-c2ccc(Cl)cc2)nc2ccc(Cl)cn12)c1ccccc1	1.8	0.00882	0.000884	6.133	0.0015	0.0116	0.506	–	–	–	–	–	–

Structure (SMILES)	Selectivity index [1]	Ki (Translocator protein [2]) [µM]	Ki (Translocator protein [3]) [µM]	pIC50 [4]	IC50 (Translocator protein [5]) [µM]	IC50 (Translocator protein [6]) [µM]	Ki [7] [µM]	Concentration (Rattus norvegicus [8]) [ng/mL]	Concentration (Rattus norvegicus [9]) [ng/g]	Concentration (Rattus norvegicus [10]) [ng/mL]	Concentration (Rattus norvegicus [11]) [ng/g]	Concentration (Rattus norvegicus [12]) [ng/mL]	Concentration (Rattus norvegicus [13]) [ng/g]
CCCCN(CCCC)C(=O)Cc1c(-c2ccc(Cl)cc2)nc2ccccn12	1.19	–	–	–	–	–	–	–	–	–	–	–	–
CCCCCCN(CCCCCC)C(=O)Cc1c(-c2ccc(Cl)cc2)nc2c(Cl)cc(Cl)cn12	0.584	1.89	0.222	5	0.377	2.61	7.75	–	–	–	–	–	–
O=C(Cc1c(-c2ccc(Cl)cc2)nc2c(Cl)cc(Cl)cn12)Nc1ccccc1	2.6	0.0183	0.0117	5	0.0199	0.0252	6.88	–	–	–	–	–	–
O=C(Cc1c(-c2ccccc2)nc2c(Cl)cc(Cl)cn12)N1CCc2ccccc2C1	1.64	0.164	0.0236	5	0.0387	0.231	6.88	–	–	–	–	–	–
CC(C(=O)N(C)Cc1ccccc1)c1c(-c2ccc(Cl)cc2)nc2c(Cl)cc(Cl)cn12 (stereo unspecified)	–	8.33	5.77	5	9.89	11.6	7.01	–	–	–	–	–	–
O=C(Cc1c(-c2ccc(Cl)cc2)nc2c(Cl)cc(Cl)cn12)N1CCCC1	1.02	0.608	0.126	5	0.215	0.843	7.01	–	–	–	–	–	–
CC(C(=O)N(C)C1CCCCC1)c1c(-c2ccc(Cl)cc2)nc2c(Cl)cc(Cl)cn12 (stereo unspecified)	0.513	2.21	2.99	5	5.15	3.07	7.01	–	–	–	–	–	–
CCCN(CCC)C(=O)C(C)c1c(-c2ccc(Cl)cc2)nc2c(Cl)cc(Cl)cn12 (stereo unspecified)	0.572	1.93	0.701	5	1.2	2.68	7.01	–	–	–	–	–	–
CCCCN(CCCC)C(=O)Cc1c(-c2ccc(Cl)cc2)nc2ccc(Cl)cn12	1.12	0.00477	0.00169	7.051	0.00327	0.00673	0.0689	–	–	–	–	–	–
CCCN(Cc1ccc([N+](=O)[O-])cc1)C(=O)Cc1c(-c2ccc(Cl)cc2)nc2c(Cl)cc(Cl)cn12	2.16	0.0505	0.016	5	0.0272	0.0697	6.88	–	–	–	–	–	–
O=C(Cc1c(-c2ccccc2)nc2c(Cl)cc(Cl)cn12)NC1CCCCC1	0.884	0.942	0.771	5	1.32	1.31	7.01	–	–	–	–	–	–
CCCCN(C(=O)Cc1c(-c2ccc(Cl)cc2)nc2c(Cl)cc(Cl)cn12)c1ccccc1	3.32	0.00365	0.00784	5	0.0133	0.0048	6.88	–	–	–	–	–	–
CCCCNC(=O)Cc1c(-c2ccc(Cl)cc2)nc2c(Cl)cc(Cl)cn12	1.54	0.17	0.17	5	0.39	0.29	6.88	–	–	–	–	–	–
CCCCN(Cc1ccccc1)C(=O)Cc1c(-c2ccccc2)nc2c(Cl)cc(Cl)cn12	2.05	0.0647	0.0141	5	0.0242	0.0897	7.01	–	–	–	–	–	–
O=C(Cc1c(-c2ccc(Cl)cc2)nc2c(Cl)cc(Cl)cn12)NCc1ccccc1	–	–	0.0988	5	0.169	–	7.01	–	–	–	–	–	–
O=C(Cc1c(-c2ccccc2)nc2c(Cl)cc(Cl)cn12)Nc1ccncc1	0.387	2.97	1.24	5	2.1	4.1	7.75	–	–	–	–	–	–
